Tests used:
[1] = target: Large neutral amino acids transporter small subunit 1 (Rattus norvegicus) (UniProt Q63016); assay: Binding affinity at LAT1 in rat brain assessed Inhibition of [14C]L-leucine PA uptake at 70 uM; type: tissue-based
Summary of the method: (§1)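 In situ rat brain perfusion with pH 7.4 bicarbonate-buffered saline (37 °C, 95% O2/5% CO2). [14C]L-leucine 0.2 µCi/mL perfused 30 s alone (100% PA product) or co-perfused with 70 µM prodrug. PA product derived from brain radioactivity measured by liquid scintillation counting; [14C]sucrose (0.2 µCi/mL) used as vascular marker. Inhibition relative to control PA; n=3–5.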

[2] = Stability in rat brain assessed as half life of hydrolysis; type: ADME, tissue-based
Summary of the method: (§2)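 Enzymatic hydrolysis at 37 °C in rat serum diluted to 80%, brain homogenate diluted to 20%, or liver homogenate diluted to 50% (v/v) with 0.16 M phosphate buffer pH 7.4. Aliquots taken into acetonitrile to precipitate protein, then analysed by HPLC. Pseudo-first-order half-lives; n=3.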

[3] = Stability in rat serum assessed as half life of hydrolysis; type: ADME, cell-free; summary of the method: as §2
[4] = target: Large neutral amino acids transporter small subunit 1 (Rattus norvegicus) (UniProt Q63016); assay: Inhibition of [14C]L-leucine uptake at LAT1 in rat brain at 70 uM by perfusion technique; type: tissue-based; summary of the method: as §1
Brain [5] = assay: Drug uptake in rat brain at 64 uM in presence of 2-aminobicyclo(2,2,1)heptane-2-carboxylic acid by perfusion technique; type: ADME, tissue-based; conditions: in vivo
Summary of the method: (§3)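 Rat brain perfused in situ for 60 s at 37 °C with 64 µM prodrug, alone or with 2 mM BCH added to the medium. Vasculature washed 30 s with cold prodrug-free medium. Brain uptake in pmol/mg/min quantified by HPLC after extraction; n=3; two-tailed independent t test.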

[6] = Stability in aqueous buffer at pH 7.4; type: physicochemical
Summary of the method: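 Chemical hydrolysis in 0.16 M phosphate buffer pH 7.4 (ionic strength 0.5) at 37 °C in a thermostatted water bath. Disappearance followed by HPLC; pseudo-first-order half-life; n=2.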

[7] = Stability in rat liver assessed as half life of hydrolysis; type: ADME, tissue-based; summary of the method: as §2
Brain [8] = assay: Drug uptake in rat brain at 64 uM by perfusion technique; type: ADME, tissue-based; conditions: in vivo; summary of the method: as §3
[9] = (§4) Drug uptake in rat brain after 60 secs perfusion; type: ADME, tissue-based; conditions: brain, other: perfusion
Summary of the method: (§5)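 In situ rat brain perfusion, 60 s at 37 °C, with seven prodrug concentrations from 0 to 138 µM in bicarbonate-buffered saline pH 7.4. Vasculature then washed 30 s with cold (5 °C) prodrug-free medium. Brain hemisphere homogenised, acidified, ethyl acetate-extracted and analysed by HPLC. Km and Vmax from nonlinear Michaelis–Menten fit; mean ± SD, n=3.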

Brain [10] = assay: as §4; type: ADME, tissue-based; conditions: in vivo, 1 min; summary of the method: as §5

Sequence of Large neutral amino acids transporter small subunit 1 (Rattus norvegicus) (Q63016 whole entry, looked up, the tested form may be a part): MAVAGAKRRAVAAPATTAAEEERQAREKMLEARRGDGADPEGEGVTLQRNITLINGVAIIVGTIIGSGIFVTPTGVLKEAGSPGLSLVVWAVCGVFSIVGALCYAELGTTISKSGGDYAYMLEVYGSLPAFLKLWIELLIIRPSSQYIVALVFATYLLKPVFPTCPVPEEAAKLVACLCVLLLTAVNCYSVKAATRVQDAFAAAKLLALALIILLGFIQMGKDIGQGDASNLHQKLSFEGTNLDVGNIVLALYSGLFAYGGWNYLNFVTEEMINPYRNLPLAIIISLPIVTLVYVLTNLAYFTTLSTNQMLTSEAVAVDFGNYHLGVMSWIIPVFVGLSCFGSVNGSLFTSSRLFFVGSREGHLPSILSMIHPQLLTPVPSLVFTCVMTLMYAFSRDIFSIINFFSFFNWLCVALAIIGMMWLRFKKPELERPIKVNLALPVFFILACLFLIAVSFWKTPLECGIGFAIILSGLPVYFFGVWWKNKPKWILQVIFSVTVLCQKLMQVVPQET

In the case of `CC(C)CC(NC(=O)C(C)c1cccc(C(=O)c2ccccc2)c1)C(=O)O` (stereo not drawn), the Activity [1] is reported as 0.0266 mL/s/g.
In the case of `CC(C(=O)OCCOC(=O)[C@@H](N)Cc1ccccc1)c1cccc(C(=O)c2ccccc2)c1` (stereo partly drawn), the Activity [1] is reported as 0.0282 mL/s/g.
With `CC(C(=O)NC(Cc1ccccc1)C(=O)O)c1cccc(C(=O)c2ccccc2)c1` (stereo not drawn) the Activity [1] was 0.0191 mL/s/g.
In the case of `CC(C(=O)Oc1ccc(C[C@H](N)C(=O)O)cc1)c1cccc(C(=O)c2ccccc2)c1.Cl` (stereo partly drawn), the half-life [2] is reported as 4.4 min, the half-life [3] is reported as 10.2 min and the inhibition [4] is reported as 98.5%. The Drug uptake (Brain [5]) was 0.362 pmol/min/mg, the half-life [6] was 1350 min and the half-life [7] was 2.8 min. The Drug uptake (Brain [8]) was 0.846 pmol/min/mg, the Km at 1 min [9] was 22.5 µM and the Vmax (Brain [10]) was 1.41 pmol/min/mg.
For `CC(C)C[C@H](N)C(=O)OCCOC(=O)C(C)c1cccc(C(=O)c2ccccc2)c1` (stereo partly drawn), the Activity [1] was 0.0212 mL/s/g.

Reference: ChEMBL document CHEMBL1143245, “Large neutral amino acid transporter enables brain drug delivery via prodrugs” (J Med Chem, 2008)
